Test results taken from ChEMBL document CHEMBL3779810, “Potent, Selective, and Orally Bioavailable Inhibitors of VPS34 Provide Chemical Tools to Modulate Autophagy in Vivo” (ACS Med Chem Lett, 2016).
Activity calls are given as the source filed them. The rule behind the calls is not given here.

Key:
[1] = Intrinsic clearance in mouse liver microsomes by LC-MS/MS analysis; type: ADME; conditions: read-out: CLH
[2] = target: T1, Phosphatidylinositol 4,5-bisphosphate 3-kinase catalytic subunit delta isoform (Homo sapiens, UniProt O00329); experiment: Inhibition of PI3Kdelta (unknown origin)
T1 sequence (O00329 whole entry): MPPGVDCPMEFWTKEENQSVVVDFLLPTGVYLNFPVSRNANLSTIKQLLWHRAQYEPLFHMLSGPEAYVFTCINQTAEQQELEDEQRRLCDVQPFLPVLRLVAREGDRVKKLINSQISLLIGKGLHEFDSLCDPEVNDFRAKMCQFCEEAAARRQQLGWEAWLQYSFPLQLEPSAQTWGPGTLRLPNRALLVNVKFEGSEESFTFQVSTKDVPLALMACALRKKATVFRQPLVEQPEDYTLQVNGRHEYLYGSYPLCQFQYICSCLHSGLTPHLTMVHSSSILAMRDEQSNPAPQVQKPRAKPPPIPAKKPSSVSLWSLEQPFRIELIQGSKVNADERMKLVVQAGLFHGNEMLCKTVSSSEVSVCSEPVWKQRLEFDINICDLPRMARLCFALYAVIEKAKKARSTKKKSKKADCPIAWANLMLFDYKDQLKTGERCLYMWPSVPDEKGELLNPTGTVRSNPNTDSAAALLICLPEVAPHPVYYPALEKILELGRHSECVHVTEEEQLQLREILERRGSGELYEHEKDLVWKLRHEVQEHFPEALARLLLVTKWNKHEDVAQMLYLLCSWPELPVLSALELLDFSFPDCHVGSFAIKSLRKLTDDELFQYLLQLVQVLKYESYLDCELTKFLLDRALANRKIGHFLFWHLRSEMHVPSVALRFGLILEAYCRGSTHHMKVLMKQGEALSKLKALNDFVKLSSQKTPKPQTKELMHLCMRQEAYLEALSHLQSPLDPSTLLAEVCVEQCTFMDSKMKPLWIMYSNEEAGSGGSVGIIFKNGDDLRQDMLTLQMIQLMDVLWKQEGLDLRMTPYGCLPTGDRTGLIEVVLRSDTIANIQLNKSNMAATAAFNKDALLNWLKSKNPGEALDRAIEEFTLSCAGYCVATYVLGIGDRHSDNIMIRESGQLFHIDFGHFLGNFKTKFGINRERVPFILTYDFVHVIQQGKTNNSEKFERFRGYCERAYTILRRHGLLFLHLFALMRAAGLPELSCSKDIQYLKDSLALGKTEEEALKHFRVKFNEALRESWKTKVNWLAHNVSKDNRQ

[3] = target: T2, Phosphatidylinositol 3-kinase catalytic subunit type 3 (Homo sapiens, UniProt Q8NEB9); experiment: Inhibition of recombinant human VPS34 using L-alpha-phosphatidylinositol as substrate incubated for 10 mins by luminescence based ATP detection assay
T2 sequence (Q8NEB9 whole entry): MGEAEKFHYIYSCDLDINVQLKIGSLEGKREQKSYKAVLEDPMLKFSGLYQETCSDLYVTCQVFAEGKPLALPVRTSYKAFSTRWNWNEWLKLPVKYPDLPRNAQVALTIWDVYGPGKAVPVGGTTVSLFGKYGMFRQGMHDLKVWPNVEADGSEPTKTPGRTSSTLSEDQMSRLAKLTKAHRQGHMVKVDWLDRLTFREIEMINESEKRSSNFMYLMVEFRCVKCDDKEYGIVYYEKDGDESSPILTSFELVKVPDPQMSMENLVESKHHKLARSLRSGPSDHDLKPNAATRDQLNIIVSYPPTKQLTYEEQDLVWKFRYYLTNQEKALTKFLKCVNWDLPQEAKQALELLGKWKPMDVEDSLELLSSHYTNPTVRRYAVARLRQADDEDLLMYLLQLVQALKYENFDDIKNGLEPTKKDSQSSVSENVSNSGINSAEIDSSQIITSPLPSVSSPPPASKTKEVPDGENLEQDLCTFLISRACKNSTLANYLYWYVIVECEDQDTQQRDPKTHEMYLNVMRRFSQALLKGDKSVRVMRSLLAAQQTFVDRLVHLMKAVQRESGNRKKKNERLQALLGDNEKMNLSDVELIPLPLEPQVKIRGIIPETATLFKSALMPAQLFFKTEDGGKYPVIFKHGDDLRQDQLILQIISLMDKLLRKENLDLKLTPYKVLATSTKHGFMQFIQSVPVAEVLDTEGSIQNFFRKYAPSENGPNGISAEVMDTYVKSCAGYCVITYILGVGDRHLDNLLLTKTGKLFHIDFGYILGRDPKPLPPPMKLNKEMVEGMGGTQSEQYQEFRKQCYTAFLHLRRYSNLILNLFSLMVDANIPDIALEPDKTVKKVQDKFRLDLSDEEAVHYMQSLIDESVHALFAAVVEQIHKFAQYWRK
Summary of the method: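 VPS34 biochemical IC50 was measured with a luminescence-based ATP detection read-out.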

[4] = target: T2, Phosphatidylinositol 3-kinase catalytic subunit type 3; experiment: Inhibition of VPS34 in human U2OS cells incubated for 2 hrs by GFP-FYVE reporter gene assay; type: cell-based
Homo sapiens [5] = species on record: Homo sapiens; experiment: Selectivity ratio of IC50 for PI3Kdelta (unknown origin) to recombinant human VPS34
Homo sapiens [6] = species on record: Homo sapiens; experiment: Selectivity ratio of IC50 for TAK1 (unknown origin) to recombinant human VPS34
Homo sapiens [7] = species on record: Homo sapiens; experiment: Selectivity ratio of IC50 for PI3Kalpha (unknown origin) to recombinant human VPS34
Homo sapiens [8] = species on record: Homo sapiens; experiment: Selectivity ratio of IC50 for PI3Kbeta (unknown origin) to recombinant human VPS34
Homo sapiens [9] = species on record: Homo sapiens; experiment: Selectivity ratio of IC50 for PI3Kgamma (unknown origin) to recombinant human VPS34
[10] = target: T2, Phosphatidylinositol 3-kinase catalytic subunit type 3; experiment: Inhibition of VPS34 in human DLD1 cells assessed as prevention of NCOA4 protein degradation at 1 to 10 uM incubated for 24 hrs by Western blot analysis; type: cell-based; conditions: DLD-1
[11] = target: T2, Phosphatidylinositol 3-kinase catalytic subunit type 3; experiment: Inhibition of VPS34 in human DLD1 cells assessed as prevention of p62 degradation at 1 to 10 uM incubated for 24 hrs by Western blot analysis; type: cell-based; conditions: DLD-1
[12] = target: T2, Phosphatidylinositol 3-kinase catalytic subunit type 3; experiment: Inhibition of VPS34 in human DLD1 cells assessed as prevention of NBR1 protein degradation at 1 to 10 uM incubated for 24 hrs by Western blot analysis; type: cell-based; conditions: DLD-1
[13] = target: T2, Phosphatidylinositol 3-kinase catalytic subunit type 3; experiment: Inhibition of VPS34 in human DLD1 cells assessed as prevention of NDP52 protein degradation at 1 to 10 uM incubated for 24 hrs by Western blot analysis; type: cell-based; conditions: DLD-1
[14] = target: T2, Phosphatidylinositol 3-kinase catalytic subunit type 3; experiment: Inhibition of VPS34 in human DLD1 cells assessed as prevention of FTH1 protein degradation at 1 to 10 uM incubated for 24 hrs by Western blot analysis; type: cell-based; conditions: DLD-1
[15] = target: T2, Phosphatidylinositol 3-kinase catalytic subunit type 3; experiment: Inhibition of VPS34 in human DLD1 cells assessed as increase in LC3-1 protein expression at 1 to 10 uM incubated for 24 hrs by Western blot analysis; type: cell-based; conditions: DLD-1
[16] = target: T2, Phosphatidylinositol 3-kinase catalytic subunit type 3; experiment: Inhibition of VPS34 in human DLD1 cells assessed as increase in LC3-2 protein expression at 1 to 10 uM incubated for 24 hrs by Western blot analysis; type: cell-based; conditions: DLD-1
[17] = Systemic clearance in C57BL/6 mouse at 10 mg/kg, po; type: ADME, organism-based; conditions: in vivo
Summary of the method: (§1)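 Pharmacokinetics in C57BL/6 mice after a single dose, either intravenous at 2 mg/kg or oral at 10 mg/kg. Mean parameters reported: AUCinf, CL, Vdss, t1/2, Tmax, Cmax and F. Clearance was also expressed as a percentage of hepatic blood flow.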

Mus musculus [18] = experiment: Systemic clearance in C57BL/6 mouse at 10 mg/kg, po relative to hepatic blood flow; type: ADME, organism-based, Liver; conditions: in vivo; summary of the method: as §1
[19] = AUC (0 to infinity) in C57BL/6 mouse at 2 mg/kg, iv; type: ADME, organism-based; set-up: dose 2 mg/kg, route intravenous, time infinity; conditions: in vivo; summary of the method: as §1
[20] = AUC (0 to infinity) in C57BL/6 mouse at 10 mg/kg, po; type: ADME, organism-based; set-up: dose 10 mg/kg, route oral, time infinity; conditions: in vivo; summary of the method: as §1
[21] = Clearance in C57BL/6 mouse at 2 mg/kg, iv; type: ADME, organism-based; conditions: in vivo; summary of the method: as §1
[22] = Volume of distribution at steady state in C57BL/6 mouse at 2 mg/kg, iv; type: ADME, organism-based; conditions: in vivo, read-out: Vdss; summary of the method: as §1
[23] = Half life in C57BL/6 mouse at 2 mg/kg, iv; type: ADME, organism-based; conditions: in vivo; summary of the method: as §1
[24] = Tmax in C57BL/6 mouse at 10 mg/kg, po; type: ADME, organism-based; conditions: in vivo; summary of the method: as §1
[25] = Cmax in C57BL/6 mouse at 10 mg/kg, po; type: ADME, organism-based; set-up: dose 10 mg/kg, route oral; conditions: in vivo; summary of the method: as §1
[26] = Oral bioavailability in C57BL/6 mouse at 10 mg/kg; type: ADME, organism-based; conditions: in vivo; summary of the method: as §1
Mus musculus [27] = experiment: Inhibition of autophagy in athymic nude mouse xenografted with human RKO cells assessed as accumulation of LC3-2 protein at 50 mg/kg, po bid for 7 days by SDS-PAGE analysis; type: functional, organism-based; conditions: TDE = time-dependent effect
Summary of the method: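 Nude mice bearing RKO colon cancer tumors were dosed orally at 50 mg/kg twice daily (BID) for 7 days. LC3-II in tumor samples was followed over time by immunoblot, one lane per individual mouse.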

RKO = experiment: Antitumor activity against human RKO cells xenografted in athymic nude mouse assessed as reduction in tumor volume at 50 mg/kg, po bid for 7 days; type: functional, organism-based
[28] = target: Phosphatidylinositol 4,5-bisphosphate 3-kinase catalytic subunit alpha isoform (Homo sapiens, UniProt P42336); experiment: Inhibition of PI3Kalpha (unknown origin)
Sequence of Phosphatidylinositol 4,5-bisphosphate 3-kinase catalytic subunit alpha isoform (P42336 whole entry, canonical isoform): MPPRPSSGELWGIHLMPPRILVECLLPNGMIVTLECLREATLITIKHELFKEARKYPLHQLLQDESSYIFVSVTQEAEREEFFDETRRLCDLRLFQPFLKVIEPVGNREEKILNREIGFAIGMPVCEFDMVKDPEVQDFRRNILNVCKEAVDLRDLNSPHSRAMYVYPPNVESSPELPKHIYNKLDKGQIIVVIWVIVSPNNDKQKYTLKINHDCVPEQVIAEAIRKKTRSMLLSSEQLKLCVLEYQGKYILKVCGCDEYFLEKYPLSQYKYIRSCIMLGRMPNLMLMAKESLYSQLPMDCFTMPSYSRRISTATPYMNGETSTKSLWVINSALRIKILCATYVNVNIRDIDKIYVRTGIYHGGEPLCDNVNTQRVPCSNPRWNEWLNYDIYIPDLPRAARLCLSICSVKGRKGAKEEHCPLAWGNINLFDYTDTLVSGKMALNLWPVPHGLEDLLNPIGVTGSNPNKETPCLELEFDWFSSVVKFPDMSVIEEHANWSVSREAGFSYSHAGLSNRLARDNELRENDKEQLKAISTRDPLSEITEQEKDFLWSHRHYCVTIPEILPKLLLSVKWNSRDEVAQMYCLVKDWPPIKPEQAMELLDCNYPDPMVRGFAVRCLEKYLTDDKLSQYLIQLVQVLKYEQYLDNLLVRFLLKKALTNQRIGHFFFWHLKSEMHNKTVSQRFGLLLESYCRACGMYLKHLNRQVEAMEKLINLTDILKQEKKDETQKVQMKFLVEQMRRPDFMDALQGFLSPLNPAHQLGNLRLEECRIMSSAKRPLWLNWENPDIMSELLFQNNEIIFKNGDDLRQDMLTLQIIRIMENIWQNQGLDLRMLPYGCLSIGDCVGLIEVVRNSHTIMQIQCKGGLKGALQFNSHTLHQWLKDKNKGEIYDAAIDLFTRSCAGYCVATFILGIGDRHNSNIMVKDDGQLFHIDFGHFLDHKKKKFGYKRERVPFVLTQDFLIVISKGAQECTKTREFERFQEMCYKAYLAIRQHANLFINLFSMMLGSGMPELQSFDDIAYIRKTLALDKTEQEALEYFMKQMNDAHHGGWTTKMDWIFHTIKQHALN

[29] = target: Phosphatidylinositol 4,5-bisphosphate 3-kinase catalytic subunit beta isoform (Homo sapiens, UniProt P42338); experiment: Inhibition of PI3Kbeta (unknown origin)
Sequence of Phosphatidylinositol 4,5-bisphosphate 3-kinase catalytic subunit beta isoform (P42338 whole entry, canonical isoform): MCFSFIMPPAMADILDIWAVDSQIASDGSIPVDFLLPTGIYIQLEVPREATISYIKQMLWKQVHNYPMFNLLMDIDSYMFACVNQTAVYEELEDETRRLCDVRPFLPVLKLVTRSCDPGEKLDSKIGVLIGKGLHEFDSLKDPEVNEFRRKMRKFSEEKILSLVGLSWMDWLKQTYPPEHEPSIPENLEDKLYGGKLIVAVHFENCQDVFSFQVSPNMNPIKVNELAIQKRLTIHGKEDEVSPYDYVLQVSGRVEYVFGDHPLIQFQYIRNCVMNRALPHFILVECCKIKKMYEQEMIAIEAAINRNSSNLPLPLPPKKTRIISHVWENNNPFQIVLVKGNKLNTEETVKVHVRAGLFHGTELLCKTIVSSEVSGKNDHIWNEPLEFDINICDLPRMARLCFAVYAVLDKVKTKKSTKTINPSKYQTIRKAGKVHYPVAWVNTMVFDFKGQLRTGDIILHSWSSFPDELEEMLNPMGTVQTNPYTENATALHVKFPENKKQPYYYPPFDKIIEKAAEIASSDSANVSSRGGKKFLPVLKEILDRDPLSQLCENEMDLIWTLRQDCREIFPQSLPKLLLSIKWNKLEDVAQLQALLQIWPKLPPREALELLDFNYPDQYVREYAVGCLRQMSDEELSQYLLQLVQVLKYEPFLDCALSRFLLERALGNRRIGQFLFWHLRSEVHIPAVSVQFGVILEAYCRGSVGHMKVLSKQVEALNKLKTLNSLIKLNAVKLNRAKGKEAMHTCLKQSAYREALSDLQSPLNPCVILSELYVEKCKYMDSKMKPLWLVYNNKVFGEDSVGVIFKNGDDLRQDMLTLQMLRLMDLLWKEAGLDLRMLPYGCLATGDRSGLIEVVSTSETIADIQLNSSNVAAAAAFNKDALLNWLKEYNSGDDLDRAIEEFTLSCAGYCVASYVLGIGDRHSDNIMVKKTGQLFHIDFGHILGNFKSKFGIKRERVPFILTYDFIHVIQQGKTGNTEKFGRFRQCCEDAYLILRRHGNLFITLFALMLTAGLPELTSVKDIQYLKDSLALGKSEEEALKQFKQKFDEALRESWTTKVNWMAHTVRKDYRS

[30] = target: Phosphatidylinositol 4,5-bisphosphate 3-kinase catalytic subunit gamma isoform (Homo sapiens, UniProt P48736); experiment: Inhibition of PI3Kgamma (unknown origin)
Sequence of Phosphatidylinositol 4,5-bisphosphate 3-kinase catalytic subunit gamma isoform (P48736 whole entry, canonical isoform): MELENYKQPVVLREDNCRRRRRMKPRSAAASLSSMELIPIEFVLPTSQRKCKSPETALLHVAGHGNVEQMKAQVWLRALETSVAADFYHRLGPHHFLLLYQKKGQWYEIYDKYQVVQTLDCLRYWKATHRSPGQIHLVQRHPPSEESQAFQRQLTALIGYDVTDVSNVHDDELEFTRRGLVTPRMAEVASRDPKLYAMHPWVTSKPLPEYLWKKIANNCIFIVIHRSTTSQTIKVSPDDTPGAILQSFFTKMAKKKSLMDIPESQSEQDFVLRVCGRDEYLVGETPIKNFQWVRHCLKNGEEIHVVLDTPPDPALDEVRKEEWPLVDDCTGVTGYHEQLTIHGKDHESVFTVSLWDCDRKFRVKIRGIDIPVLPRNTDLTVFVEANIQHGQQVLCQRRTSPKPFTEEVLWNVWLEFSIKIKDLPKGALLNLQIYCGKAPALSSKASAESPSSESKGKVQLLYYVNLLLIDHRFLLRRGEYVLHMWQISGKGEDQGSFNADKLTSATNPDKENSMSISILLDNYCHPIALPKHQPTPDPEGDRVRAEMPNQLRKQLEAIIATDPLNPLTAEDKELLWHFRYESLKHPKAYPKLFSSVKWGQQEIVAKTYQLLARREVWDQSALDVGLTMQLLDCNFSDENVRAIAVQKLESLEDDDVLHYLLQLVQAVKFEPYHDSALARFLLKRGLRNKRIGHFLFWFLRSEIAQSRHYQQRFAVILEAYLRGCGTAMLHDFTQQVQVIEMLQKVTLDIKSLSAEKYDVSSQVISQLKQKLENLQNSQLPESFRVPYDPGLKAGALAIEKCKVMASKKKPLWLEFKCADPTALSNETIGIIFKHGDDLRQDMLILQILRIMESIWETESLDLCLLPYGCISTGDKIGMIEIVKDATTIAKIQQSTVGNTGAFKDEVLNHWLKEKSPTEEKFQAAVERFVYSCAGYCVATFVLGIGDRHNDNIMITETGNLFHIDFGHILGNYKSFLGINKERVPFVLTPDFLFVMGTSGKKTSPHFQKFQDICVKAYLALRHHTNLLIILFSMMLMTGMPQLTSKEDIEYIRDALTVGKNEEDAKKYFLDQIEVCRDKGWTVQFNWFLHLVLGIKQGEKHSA

[31] = target: Phosphatidylinositol 4-kinase beta (Homo sapiens, UniProt Q9UBF8); experiment: Inhibition of PI4Kbeta (unknown origin)
Sequence of Phosphatidylinositol 4-kinase beta (Q9UBF8 whole entry): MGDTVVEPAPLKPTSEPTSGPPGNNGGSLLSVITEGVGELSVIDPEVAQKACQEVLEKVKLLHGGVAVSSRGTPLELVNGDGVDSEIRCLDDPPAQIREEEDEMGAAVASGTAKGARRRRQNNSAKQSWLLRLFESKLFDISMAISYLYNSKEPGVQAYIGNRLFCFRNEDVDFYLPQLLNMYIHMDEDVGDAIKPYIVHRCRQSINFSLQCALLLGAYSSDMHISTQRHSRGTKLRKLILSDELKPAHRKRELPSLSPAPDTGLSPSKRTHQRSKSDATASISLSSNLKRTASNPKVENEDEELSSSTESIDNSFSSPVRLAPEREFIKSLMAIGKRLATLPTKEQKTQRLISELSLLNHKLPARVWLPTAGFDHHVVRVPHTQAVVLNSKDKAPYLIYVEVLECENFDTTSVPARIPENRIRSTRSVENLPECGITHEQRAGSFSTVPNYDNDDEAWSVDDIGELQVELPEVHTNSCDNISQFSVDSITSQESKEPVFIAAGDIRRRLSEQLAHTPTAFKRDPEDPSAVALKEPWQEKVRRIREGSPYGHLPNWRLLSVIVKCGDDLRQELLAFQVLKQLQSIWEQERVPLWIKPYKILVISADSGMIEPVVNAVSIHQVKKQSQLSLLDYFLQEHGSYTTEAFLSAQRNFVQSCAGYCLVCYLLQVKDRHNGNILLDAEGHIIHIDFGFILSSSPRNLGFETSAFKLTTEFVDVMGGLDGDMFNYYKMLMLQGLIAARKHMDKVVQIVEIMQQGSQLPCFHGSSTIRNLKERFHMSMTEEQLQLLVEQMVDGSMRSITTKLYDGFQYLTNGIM

COc1ncc(-c2ccnc(Nc3ccncc3)n2)c(CC2CC2)n1
CLint scaled [1]: 84.7 mL/min/kg
IC50 [2]: 8500 nM

CNc1ncc(-c2ccnc(NC3CCCCC3)n2)c(CC2CC2)n1
IC50 [3]: 3400 nM

CNc1ncc(-c2ccnc(Nc3cnc4ccccc4c3)n2)c(CC2CC2)n1
IC50 [3]: 130 nM

CC(C)(O)CNc1ncc(-c2ccnc(Nc3ccncc3)n2)c(CC2CC2)n1
CLint scaled [1]: 63.2 mL/min/kg
IC50 [4]: 25 nM
IC50 [2]: 820 nM
Ratio IC50 (Homo sapiens [5]): 40
Ratio IC50 (Homo sapiens [6]): 10
Ratio IC50 (Homo sapiens [7]): > 100
Ratio IC50 (Homo sapiens [8]): > 100
Ratio IC50 (Homo sapiens [9]): > 100
inhibition [10]: Active
inhibition [11]: Active
inhibition [12]: Active
inhibition [13]: Active
inhibition [14]: Active
inhibition [15]: Active
inhibition [16]: Active
CL/F [17]: 30 mL/min/kg
CL (Mus musculus [18]): 33%
AUC(0-inf) [19]: 2.85 µM·h
AUC(0-inf) [20]: 6.73 µM·h
clearance [21]: 30 mL/min/kg
Vd [22]: 1.5 L/kg
half-life [23]: 72 min
Tmax [24]: 42 min
Cmax [25]: 2990 nM
bioavailability [26]: 47%
inhibition (Mus musculus [27]): tde
Activity (RKO): inactive

CNc1ncc(-c2ccnc(NCCCO)n2)c(CC2CC2)n1
IC50 [3]: 6300 nM

Nc1ncc(-c2ccnc(Nc3ccncc3)n2)c(CC2CC2)n1
CLint scaled [1]: 72.8 mL/min/kg
inhibition [10]: Active
inhibition [11]: Active
inhibition [12]: Active
inhibition [13]: Active
inhibition [14]: Active

CNc1ncc(-c2ccnc(Nc3ccncc3)n2)c(CC2CC2)n1
CLint scaled [1]: 86.7 mL/min/kg
IC50 [4]: 14 nM
IC50 [28]: 6800 nM
IC50 [29]: > 9100 nM
IC50 [30]: 1900 nM
IC50 [2]: 2900 nM

CNc1ncc(-c2ccnc(N[C@H]3CC[C@H](N)CC3)n2)c(CC2CC2)n1
IC50 [3]: 410 nM

CNc1ncc(-c2ccnc(N[C@H]3CC[C@H](O)CC3)n2)c(CC2CC2)n1
CLint scaled [1]: 82.6 mL/min/kg
IC50 [31]: 3800 nM
IC50 [28]: 6200 nM
IC50 [29]: > 9100 nM
IC50 [30]: 8500 nM
IC50 [2]: 7000 nM

c1cc(Nc2nccc(-c3cncnc3CC3CC3)n2)ccn1
CLint scaled [1]: 69.9 mL/min/kg
IC50 [3]: 210 nM
IC50 [4]: 330 nM
IC50 [2]: > 9100 nM

CC(C)(C)CNc1ncc(-c2ccnc(Nc3ccncc3)n2)c(CC2CC2)n1
CLint scaled [1]: 67 mL/min/kg
IC50 [2]: 500 nM

CNc1ncc(-c2ccnc(Nc3ccccc3)n2)c(CC2CC2)n1
IC50 [3]: 290 nM

CC(C)(C)Nc1ncc(-c2ccnc(Nc3ccncc3)n2)c(CC2CC2)n1
CLint scaled [1]: 85.5 mL/min/kg
IC50 [2]: 740 nM

c1cc(Nc2nccc(-c3cnc(NC4CCOCC4)nc3CC3CC3)n2)ccn1
CLint scaled [1]: 65.8 mL/min/kg
IC50 [3]: 240 nM
IC50 [4]: 270 nM
IC50 [2]: 4200 nM

c1ccc(CNc2ncc(-c3ccnc(Nc4ccncc4)n3)c(CC3CC3)n2)cc1
CLint scaled [1]: 74.8 mL/min/kg
IC50 [2]: 3700 nM
